Converted amounts (≈) assume the structure as drawn. The source made the active and inactive calls. No cut-off for these calls is given here.
Assays:
DU-145 = experiment: Cytotoxicity against human DU145 cells after 48 hrs by MTT assay; conditions: DU-145, 48 h
Carbonic anhydrase 9 = Carbonic anhydrase 9 (Homo sapiens, UniProt Q16790); experiment: Inhibition of carbonic anhydrase 9 (unknown origin) preincubated for 15 mins by stopped flow CO2 hydration assay
MDA-MB-231 = experiment: Cytotoxicity against human MDA-MB-231 cells after 48 hrs by MTT assay; conditions: MDA-MB-231, 48 h
COLO 205 [1] = experiment: Cytotoxicity against human COLO205 cells after 48 hrs by MTT assay; conditions: COLO 205, 48 h
COLO 205 [2] = experiment: Induction of apoptosis in human COLO205 cells assessed as DNA fragmentation at IC50 after 48 hrs using Hoechst 33258 staining by fluorescence microscopic analysis; assay type: functional, cell-based
Summary of the method: (§1)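 COLO-205 cells plated at 10⁵ cells/ml and grown to 70-80% confluency, then treated for 48 h. Fixed in 4% formaldehyde for 30 min at RT and stained with Hoechst 33258 for 15 min at RT. After three PBS washes, examined by inverted fluorescence microscopy (ex 340-380 nm, em 465 nm) against untreated control cells.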

COLO 205 [3] = experiment: Induction of apoptosis in human COLO205 cells assessed as nuclear condensation at IC50 after 48 hrs using Hoechst 33258 staining by fluorescence microscopic analysis; assay type: functional, cell-based; summary of the method: as §1
COLO 205 [4] = experiment: Induction of apoptosis in human COLO205 cells assessed as chromatin condensation at IC50 after 48 hrs using acridine orange and ethidium bromide staining by fluorescence microscopic analysis; assay type: functional, cell-based
Summary of the method: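 COLO-205 cells seeded at 10⁵ cells/ml, grown 24 h, then treated for 48 h. Cells collected by trypsinization, centrifuged at 129 g for 5 min, and washed with PBS. Stained with a 1:1 acridine orange/ethidium bromide mix and examined by fluorescence microscopy against control cells.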

Mus musculus [5] = experiment: Toxicity in Swiss albino mouse DLA-induced solid tumor model assessed as increase in body weight at 50 mg/kg, po administered on days 3rd, 5th, 7th, 10th, 12th, and 14th of tumor inoculation measured on day 30 (reference value: 13.79%); assay type: organism-based; parameters: dose 50 mg/kg, route oral; conditions: in vivo
Mus musculus [6] = experiment: Antitumor activity in Swiss albino mouse DLA-induced solid tumor model assessed as reduction in tumor volume at 50 mg/kg, po administered on days 3rd, 5th, 7th, 10th, 12th, and 14th of tumor inoculation measured on day 30; assay type: functional; parameters: scale not given: the % may be the effect or the level left
Summary of the method: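 Male Swiss albino mice (6-8 weeks, 29 ± 2 g) received DLA cells, 1 × 10⁶/mouse, subcutaneously into the right hind limb. Dosing by mouth in 0.25% CMC suspension. A vernier caliper gave tumor diameter every third day from day 3, and V = 4/3πr₁²×r₂. Percent inhibition is against vehicle control on day 30. Six mice per group.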

SMILES | Ki (Carbonic anhydrase 9) | IC50 (DU-145) | IC50 (MDA-MB-231) | IC50 (COLO 205 [1]) | Activity (COLO 205 [2]) | Activity (COLO 205 [3]) | Activity (COLO 205 [4]) | Activity (Mus musculus [5]) | Activity (Mus musculus [6])
NS(=O)(=O)c1ccc(N2C(=O)CSC2c2ccc(Br)cc2)cc1 (stereo not given) | 13.5 nM | 35.1 µg/mL (≈ 84.9 µM) | 17.5 µg/mL (≈ 42.3 µM) | 23.1 µg/mL (≈ 55.8 µM) |  |  |  |  | 
NS(=O)(=O)c1ccc(N2C(=O)CSC2c2cccc(Cl)c2)cc1 (stereo not given) | 2.2 nM | 23.9 µg/mL (≈ 64.9 µM) | 5.81 µg/mL (≈ 15.8 µM) | 5.03 µg/mL (≈ 13.6 µM) | Active | Active | Active | 4.09% | 64.83%
NS(=O)(=O)c1ccc(N2C(=O)CSC2c2cccc(F)c2)cc1 (stereo not given) | 53.1 nM | 39.1 µg/mL (≈ 111 µM) | 21.4 µg/mL (≈ 60.6 µM) | 29.8 µg/mL (≈ 84.7 µM) |  |  |  |  | 
NS(=O)(=O)c1ccc(N2C(=O)CSC2c2ccccc2Cl)cc1 (stereo not given) | 7.7 nM | 33.3 µg/mL (≈ 90.2 µM) | 13.6 µg/mL (≈ 36.8 µM) | 19.5 µg/mL (≈ 52.9 µM) |  |  |  |  | 
NS(=O)(=O)c1ccc(N2C(=O)CSC2c2ccc(Cl)cc2)cc1 (stereo not given) | 4.7 nM | 29.3 µg/mL (≈ 79.4 µM) | 7.16 µg/mL (≈ 19.4 µM) | 15.4 µg/mL (≈ 41.7 µM) |  |  |  |  | 
NS(=O)(=O)c1ccc(N2C(=O)CSC2c2ccccc2)cc1 (stereo not given) | 21.2 nM | 39.2 µg/mL (≈ 117 µM) | 23.9 µg/mL (≈ 71.4 µM) | 30.6 µg/mL (≈ 91.5 µM) |  |  |  |  | 
NS(=O)(=O)c1ccc(N2C(=O)CSC2c2ccccc2Br)cc1 (stereo not given) | 9.2 nM | 35 µg/mL (≈ 84.7 µM) | 20.6 µg/mL (≈ 49.9 µM) | 27.5 µg/mL (≈ 66.5 µM) |  |  |  |  | 

The remaining molecules from weak to strong by Ki (Carbonic anhydrase 9), led by results:

Ki (Carbonic anhydrase 9) | SMILES | IC50 (DU-145) | IC50 (MDA-MB-231) | IC50 (COLO 205 [1]) | Activity (COLO 205 [2]) | Activity (COLO 205 [3]) | Activity (COLO 205 [4]) | Activity (Mus musculus [5]) | Activity (Mus musculus [6])
44.4 nM | NS(=O)(=O)c1ccc(N2C(=O)CSC2c2ccccc2F)cc1 (stereo not given) | 38.6 µg/mL (≈ 110 µM) | 25.9 µg/mL (≈ 73.4 µM) | 34.7 µg/mL (≈ 98.4 µM) |  |  |  |  | 
37.4 nM | NS(=O)(=O)c1ccc(N2C(=O)CSC2c2ccc(F)cc2)cc1 (stereo not given) | 37.1 µg/mL (≈ 105 µM) | 22.7 µg/mL (≈ 64.4 µM) | 31.4 µg/mL (≈ 89 µM) |  |  |  |  | 
19.4 nM | NS(=O)(=O)c1ccc(N2C(=O)CSC2c2cccc(Br)c2)cc1 (stereo not given) | 30.1 µg/mL (≈ 72.9 µM) | 12.4 µg/mL (≈ 30 µM) | 16.9 µg/mL (≈ 40.9 µM) |  |  |  |  | 

Source: ChEMBL document CHEMBL2407083, “Design and synthesis of novel 4-(4-oxo-2-arylthiazolidin-3-yl)benzenesulfonamides as selective inhibitors of carbonic anhydrase IX over I and II with potential anticancer activity” (Eur J Med Chem, 2013)
